The record followed here is ChEMBL document CHEMBL1124344, “5-Piperazinylalkyl-2(3H)-oxazolones with neuroleptic activity” (J Med Chem, 1989).

For experiment [1], the species on record is Rattus norvegicus. In words: Body weight gain, after 2 hour of period of conditioned feeding in rats,. The experiment is classed as functional. The method in brief: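 Female rats (250–280 g) were kept singly on a 22-h food deprivation schedule, with pellets 10–12 a.m. and water always available. After 30–40 days of training they were dosed 1 h before the 2-h feeding and weighed before and after it. Weight gain was expressed as a percentage of the two preceding control days. ED50 is the dose giving 50% reduction.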

Experiment [2] deals with Mus musculus. Put plainly: Inhibition of spontaneous motor activity after 1 hour of peroral administration in mouse. The settings on record: po. Format: functional. Summed up: (§1)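 Mice in groups of five were dosed orally with gum arabic suspensions at 10 mL/kg after an overnight fast, with a vehicle control group. Locomotion was counted for 10 min in a photocell activity cage, in at least two groups per dose. ED50, by probit analysis, is the dose giving 50% inhibition against controls.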

The test system of experiment [3] is Mus musculus. Put plainly: Effect on skeletal muscle tone, after 1 hour of peroral administration in mouse at a dose of 100 mg/kg. The experiment is classed as functional. The settings on record: Muscle tissue, route oral. The method in brief: (§2)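 Male mice were placed for 1 h on a 60° inclined wire screen just after dosing and 4 h later. In a second test, trained mice hung by the forepaws from a horizontal 1.8 mm wire 15 cm up; normal mice touch it with a hind paw within 2 s and stay ≥1 min. ED50 is the dose making 50% fall. Dosing was oral in gum arabic suspension at 10 mL/kg after an overnight fast.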

Experiment [4] deals with Mus musculus. Put plainly: Effect on skeletal muscle tone, after 5 hour of peroral administration in mouse at a dose of 100 mg/kg. The note with it: Muscle tissue, route oral. Format: functional. The method in brief: as §2
Experiment [5] relates to Rattus norvegicus. In words: Antagonistic activity against apomorphine-induced stereotypy, after 5 hour of peroral administration in rats at a dose of 100 mg/kg. The experiment is classed as functional. The settings on record: route oral. The method in brief: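 Male rats fasted overnight and given oral doses in arabic gum suspension (10 mL/kg) 1 h, or 1 and 5 h, before challenge. Apomorphine 3 mg/kg iv, with stereotypy observed 20 min later. ED50 is the dose inhibiting stereotypy in 50% of rats, per Janssen's method. Parenthetical entries give the maximal dose and percent activity.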

Experiment [6] deals with Mus musculus. Put plainly: Inhibition of spontaneous locomotor activity, after 1 hour of peroral administration in mouse. Format: functional. The settings on record: po. The method in brief:
as §1

In experiment [7] the test system is dog (Canis familiaris). In words: Antagonistic activity against apomorphine-induced emesis, after 5 hour of peroral administration in dogs. The settings on record: Canis lupus familiaris, po.
Experiment [8] relates to Mus musculus. In words: Inhibitory activity against tremorine-induced tremors, after 5 hour of peroral administration in mouse at dose of 60 mg/kg. Format: functional. The settings on record: route oral. The method in brief:
(§3)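 Male mice fasted overnight, dosed orally with arabic gum suspension (10 mL/kg) 1 or 5 h before test, vehicle controls included. Tremorine 20 mg/kg ip given 1 h after compounds; central (tremor) and peripheral (salivation) parasympathetic signs recorded. ED50 = dose protecting 50% of animals, by probit analysis.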

Experiment [9] relates to Mus musculus. Put plainly: Anticonvulsant activity against electroshock-induced convulsions, after 5 hour of peroral administration in mouse at dose of 100 mg/kg. The experiment is classed as functional. The settings on record: route oral. The method in brief: (§4)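 Compounds were dosed as bases suspended in arabic gum at 10 mL/kg orally, after an overnight fast, with vehicle controls. Protection meant no bilateral forepaw clonic seizures or head twitches (tryptamine), or no tonic hind-limb extension (the other two). ED50 is the dose protecting 50%, by probit analysis.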

In experiment [10] the test system is Mus musculus. In words: Anticonvulsant activity against pentylenetetrazole-induced convulsions, after 5 hour of peroral administration in mouse at dose of 100 mg/kg. The experiment is classed as functional. The settings on record: route oral. The method in brief:
as §4

Experiment [11] has as its system Mus musculus. In words: Inhibitory activity against tremorine-induced tremors, after 1 hour of peroral administration in mouse at dose of 60 mg/kg. The experiment is classed as functional. The settings on record: route oral. Summed up: as §3
The test system of experiment [12] is Mus musculus. In words: Anticonvulsant activity against tryptamine-induced convulsions, after 5 hour of peroral administration in mouse at dose of 40 mg/kg. Format: functional. The settings on record: route oral. Summed up:
as §4

Experiment [13] concerns Mus musculus. Put plainly: Anticonvulsant activity against tryptamine-induced convulsions, after 1 hour of peroral administration in mouse at a dose of 40 mg/kg. Format: functional. The note with it: route oral. The method in brief: as §4
For experiment [14], the system named is Mus musculus. Put plainly: Anticonvulsant activity against electroshock-induced convulsions, after 5 hour of peroral administration in mouse at a dose of 100 mg/kg. The experiment is classed as functional. The settings on record: route oral. Summed up:
as §4

Experiment [15] deals with Rattus norvegicus. Put plainly: Inhibitory activity against norepinephrine-induced lethality, after 5 hour of peroral administration in rat at a dose of 40 mg/kg. The experiment is classed as functional. The settings on record: route oral. The method in brief: (§5)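 Rats (80–90 g) dosed orally (arabic gum, 10 mL/kg) 1 or 5 h before norepinephrine 0.5 mg/kg iv, which kills unprotected rats within 30 min. ED50 is the dose protecting 50% of rats from lethality, by probit analysis.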

Experiment [16] has as its system Rattus norvegicus. In words: Activity to evoke catalepsy in rats, by administering perorally at a dose of 200 mg/kg. The experiment is classed as functional. The note with it: route oral. Summed up:
(§6)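 Rats fasted overnight and given oral doses in arabic gum suspension (10 mL/kg), 1 h before screening or 1 and 5 h before profile testing. Forelegs placed on a horizontal bar 7 cm high, three times at 5-min intervals. Immobility of at least 15 s counts as catalepsy. ED50 is the dose giving catalepsy in 50% of rats, by probit analysis. Parenthetical entries give the maximal dose and percent activity.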

Experiment [17] relates to Rattus norvegicus. In words: Inhibition against conditioned avoidance response, after 1 hour of peroral administration in rats at a dose of 40 mg/kg. The experiment is classed as functional. The settings on record: route oral. Summed up: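 Male rats were trained in a shuttle box to avoid grid-floor shock by crossing compartments during a warning period. Dosing was oral as a gum arabic suspension at 10 mL/kg after an overnight fast. Percent inhibition was computed against a pretraining test. ED50 is the dose giving 50% inhibition.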

Experiment [18] relates to Mus musculus. In words: Potentiation against pentobarbital-induced sleeping, after 1 hour of peroral administration in mouse at a dose of 100 mg/kg. Format: functional. The settings on record: route oral. The method in brief: (§7)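 Female mice fasted overnight, dosed orally 1 or 5 h beforehand as arabic gum suspension, 10 mL/kg, with vehicle controls. Subhypnotic pentobarbital 10 mg/kg iv; 3 min later placed on back, effect scored as complete loss of righting reflex for at least 15 s. ED50 = dose producing this in 50% of mice, probit analysis.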

Experiment [19] has as its system Mus musculus. In words: Effect on skeletal muscle tone, after 5 hour of peroral administration in mouse at a dose of 200 mg/kg. Format: functional. The settings on record: Muscle tissue, route oral. The method in brief:
as §2

Experiment [20] relates to Mus musculus. Put plainly: Effect on skeletal muscle tone, after 1 hour of peroral administration in mouse at a dose of 200 mg/kg. The experiment is classed as functional. The settings on record: Muscle tissue, route oral. The method in brief:
as §2

The subject of experiment [21] is Rattus norvegicus. Put plainly: Activity to evoke catalepsy, after 1 hour of peroral administration in rats at a dose of 200 mg/kg. Format: functional. The note with it: route oral. The method in brief: as §6
Experiment [22] deals with Mus musculus. In words: Potentiation against pentobarbital-induced sleeping, after 5 hour of peroral administration in mouse at a dose of 100 mg/kg. Format: functional. The note with it: route oral. The method in brief: as §7
The subject of experiment [23] is Mus musculus. Put plainly: Activity of inclined screen in mouse, after 5 hour of peroral administration in mouse at a dose of 100 mg/kg. The experiment is classed as functional. The settings on record: route oral. Summed up: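 Male mice dosed orally (arabic gum suspension, 10 mL/kg, fasted overnight) 1 or 5 h before testing. Placed for 1 h on a wire screen bent at 60° to the horizontal. Ataxic or miorelaxed mice slide off. ED50 is the dose at which 50% of mice fall, by probit analysis. Ten animals per dose, with vehicle controls.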

Experiment [24] concerns Rattus norvegicus. Put plainly: Inhibitory activity against norepinephrine-induced lethality, after 1 hour of peroral administration in rat at a dose of 40 mg/kg. The note with it: route oral. Format: functional. Summed up:
as §5

The subject of experiment [25] is Mus musculus. Put plainly: Contractile activity in skeletal muscles, after 1 hour of peroral administration in mouse at dose 30 mg/kg. Format: functional. The note with it: Muscle tissue, route oral. Summed up:
as §2

Experiment [26] relates to dog (Canis familiaris). In words: Antagonistic activity against apomorphine-induced emesis, after 5 hour of peroral administration in dogs. The note with it: Canis lupus familiaris, po. The source holds these as a separate data set.
Experiment [27] deals with Mus musculus. In words: Inhibitory activity against tremorine-induced tremors, after 1 hour of peroral administration in mouse at dose 20 mg/kg. The experiment is classed as functional. The note with it: route oral. Summed up:
as §3

In experiment [28] the test system is Mus musculus. Put plainly: Anticonvulsant activity against pentylenetetrazole-induced convulsions, after 1 hour of peroral administration in mouse at a dose of 20 mg/kg. Format: functional. The note with it: route oral. Summed up: as §4

For `COc1ccccc1N1CCN(CCCC(=O)c2ccc(F)cc2)CC1` [FLUANISONE], the ED50 in the experiment listed under Rattus norvegicus [1] came out at 6 mg/kg; in the experiment with Mus musculus [2], 7.7 mg/kg. The inhibition in vivo – broadly, the drop in the measured response relative to a control, in per cent – at 100 mg/kg in the experiment with Mus musculus [3] came to 30%; in the experiment with Mus musculus [4], 0%; in the experiment on Rattus norvegicus [5] it was 0%.
As for `CN(C)CCCN1c2ccccc2Sc2ccc(Cl)cc21` [CHLORPROMAZINE], the values for the ED50 with Mus musculus [6] and in the experiment on dog (Canis familiaris) [7] were 2.9 mg/kg and 7.5 mg/kg, respectively.
With `COc1ccccc1N1CCN(CCc2oc(=O)[nH]c2-c2ccc(F)cc2)CC1` [ZOLOPERONE], the inhibition in vivo at 60 mg/kg in the experiment with Mus musculus [8] was determined as 0%; with Mus musculus [11] it was 10%. Moreover, the inhibition in vivo at 100 mg/kg with Mus musculus [9] and in the experiment with Mus musculus [10] was 0% each time. The same molecule came in with an inhibition in vivo at 40 mg/kg with Mus musculus [12] of 0%.
`O=c1[nH]c(-c2ccc(F)cc2)c(CCN2CCN(c3cc(Cl)cc(Cl)c3)CC2)o1` [LODIPERONE]: the inhibition in vivo at 40 mg/kg stood at 0% with Mus musculus [13], 10% in the experiment with Rattus norvegicus [15], 44% in the experiment on Rattus norvegicus [17] and 10% in the experiment on Rattus norvegicus [24]. Moreover, the inhibition in vivo at 100 mg/kg in the experiment on Mus musculus [14] worked out at 0%; in the experiment on Mus musculus [18], 30%; in the experiment on Mus musculus [22], 0%; in the experiment on Mus musculus [23], 0%. The inhibition in vivo at 200 mg/kg is 0% with Rattus norvegicus [16], 0% in the experiment with Mus musculus [19], 10% in the experiment on Mus musculus [20] and 0% in the experiment on Rattus norvegicus [21].
In turn, `O=C(CCCN1CCC(O)(c2ccc(Cl)cc2)CC1)c1ccc(F)cc1` [HALOPERIDOL] had an inhibition in vivo at 30 mg/kg in the experiment on Mus musculus [25] of 0%. For the same molecule, in the experiment with dog (Canis familiaris) [26], the ED50 is 0.04 mg/kg. The inhibition in vivo at 20 mg/kg in the experiment on Mus musculus [27] and in the experiment with Mus musculus [28] was 0% in each case.
